Shown are actives, neighbours in structure and some others; about 1.9% of the full set was active somewhere.
PTPN22 inh 2 – inhibitors of human LYP (PTPN22) phosphatase; recombinant LYP catalytic domain, DiFMUP fluorescence; 96,000 compounds, 0.21% hits; inhibition, % at 2 µM;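 active means inhibition at 2 µM at or above a set limit, the screen mean plus 3 SD, cut at about 24% in these data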
HIV Rev-RRE inh – disrupts HIV-1 Rev binding to RRE RNA; P05866; Rev peptide-RRE RNA binding, FRET; inhibition, % at 8 µM; 97,000 compounds, 0.79% hits; AID 704;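 active means inhibition above the screen-wide mean plus 3 SD, cut at about 35% in these data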
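System: Cy5-labelled duplex RRE RNA binding fluorescein-labelled HIV Rev peptide; Signal: fluorescein-to-Cy5 FRET, 480 nm excitation; Also added: labelled Rev peptide; Compound: one concentration, 8 µM nominal; Buffer or medium: HEPES pH 7.5 salt buffer with EDTA; Read-out: % inhibition of FRET ratio versus controls; Schedule: 5 min preincubation and 15 min binding, 25 °C.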
EphB4 antag – EphB4-ephrin-B2 interaction antagonism | EphB4 LBD / TNYL-RAW-Alexa532 peptide, fluorescence polarization | inhibition, % at 7 µM | 97,000 compounds, 0.15% hits | AID 720;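 active means inhibition above the screen-wide mean inhibition plus 3 SD, cut at about 15% in these data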
Target sequence (P54760 whole entry, looked up, the tested form may be a part): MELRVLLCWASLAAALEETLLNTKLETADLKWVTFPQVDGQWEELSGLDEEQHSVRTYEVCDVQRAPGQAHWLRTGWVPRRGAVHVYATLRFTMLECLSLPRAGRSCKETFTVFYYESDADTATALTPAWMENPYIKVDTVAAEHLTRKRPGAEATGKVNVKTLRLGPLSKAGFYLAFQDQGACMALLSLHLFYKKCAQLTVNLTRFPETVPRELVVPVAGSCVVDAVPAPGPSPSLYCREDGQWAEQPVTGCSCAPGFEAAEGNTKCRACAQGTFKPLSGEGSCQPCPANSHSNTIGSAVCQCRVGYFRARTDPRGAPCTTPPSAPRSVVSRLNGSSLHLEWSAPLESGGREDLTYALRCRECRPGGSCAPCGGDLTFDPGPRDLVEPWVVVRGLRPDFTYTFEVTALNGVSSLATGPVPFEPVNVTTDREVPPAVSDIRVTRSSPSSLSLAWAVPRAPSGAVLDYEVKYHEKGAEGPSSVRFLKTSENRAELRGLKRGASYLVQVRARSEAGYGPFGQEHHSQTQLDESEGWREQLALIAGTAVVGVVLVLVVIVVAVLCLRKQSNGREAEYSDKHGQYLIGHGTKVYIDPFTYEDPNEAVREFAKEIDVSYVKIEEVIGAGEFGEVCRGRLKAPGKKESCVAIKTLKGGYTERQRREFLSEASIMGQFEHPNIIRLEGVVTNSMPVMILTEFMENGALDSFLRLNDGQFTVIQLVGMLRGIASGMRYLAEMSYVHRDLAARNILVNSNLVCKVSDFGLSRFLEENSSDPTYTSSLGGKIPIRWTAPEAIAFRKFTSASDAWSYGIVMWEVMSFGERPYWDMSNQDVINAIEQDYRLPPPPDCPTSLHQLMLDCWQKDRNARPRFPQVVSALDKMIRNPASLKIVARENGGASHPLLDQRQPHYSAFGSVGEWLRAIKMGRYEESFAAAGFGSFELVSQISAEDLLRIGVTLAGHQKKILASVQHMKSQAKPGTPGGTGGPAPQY
PTPN22 act – increases human PTPN22 phosphatase activity; Q9Y2R2; recombinant LYP, DiFMUP fluorescence; 0 = plate median, 100 = signal doubled; activation, % at 2 µM; 96,000 compounds, 0.11% hits;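 active means activation at 2 µM above a set limit, the mean plus 5 SD, cut at about 37% in these data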
FAK inh – FAK (human) kinase inhibition | biochemical FAK kinase activity assay | AID 727 | 97,000 compounds, 0.84% hits | inhibition, %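 (tested at 7 µM)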 | Q05397; in the data active means inhibition above about 19%
Large screens that a line does not name were inactive; [ ] = dose if it differs, or a comment.

Cc1[nH]n(-c2ccc([N+](=O)[O-])cc2)c(=O)c1N=Nc1nc2ccccc2s1	none
Cc1nnc(SCC(=O)N/N=C/c2cn(-c3ccccc3)nc2-c2ccccc2)n1-c1ccccc1	PTPN22 inh 2 24.9
CC(=O)Nc1cccc(NC(=O)CCn2cnc3cc(C)c(C)cc32)c1	PTPN22 inh 2 25.4
CCOC(=O)n1c(=O)oc2cc(S(=O)(=O)N3CCCCC3)ccc21	none
Cc1n[nH]c(C)c1N1C(=O)c2cccc3c(N4CCCCCC4)ccc(c23)C1=O	HIV Rev-RRE inh 134.1[fluorescence artefact?]
O=c1oc2ccccc2c(Nc2ccc(O)cc2)c1[N+](=O)[O-]	none
Cn1c(-c2c(N)n(C3CCCC3)c3nc4ccccc4nc23)nc2ccccc21	HIV Rev-RRE inh 58
CC1(C)CC(=O)c2cc(OCC(=O)NCCN3CCOCC3)ccc2O1	none
CCOc1ccc(C2C(C(=O)c3cccs3)=C(O)C(=O)N2CCCn2ccnc2)cc1 (configuration not stated)	none
Oc1ccccc1-c1nnc(-c2ccc(C(F)(F)F)cc2)o1	none
N#Cc1c(N)n(CCc2ccc(F)cc2)c2nc3ccccc3nc12	none
O=C(NCCCO)NC12CC3CC(CC(C3)C1)C2	none
CN1CC=C2C(C#N)=C(N)C(C#N)(C#N)C(c3ccsc3)C2C1 (configuration not stated)	HIV Rev-RRE inh 56.4
COc1ccc(CN2CN=C(Nc3nc4ccccc4s3)NC2)cc1	none
COc1ccc(CN=Cc2[nH]c3ccc(Br)c(Cl)c3c2O)cc1	HIV Rev-RRE inh 125.2[fluorescence artefact?]
Cc1nc(-n2[nH]c3c(c2=O)CCCC3)[nH]c(=O)c1Cc1ccccc1	HIV Rev-RRE inh 86.5[fluorescence artefact?]
CCCCc1ccc(Nc2ncnc3nc[nH]c23)cc1	none
COc1ccc2[nH]c3c(NCc4ccco4)ncnc3c2c1	none
Oc1[nH]c2ccccc2c1N=Nc1nc2ccccc2s1	EphB4 antag 15
Cc1ccc(NC(=O)N(Cc2ccc3c(c2)OCO3)Cc2cc3cc4c(cc3[nH]c2=O)OCCO4)cc1	none
CCOc1ccc(C2C(C(=O)C3CC3)N3C=C(C#N)C=CC3C2(C#N)C#N)cc1 (configuration not stated)	HIV Rev-RRE inh 47.9
CCCC(=O)N1CCN(S(=O)(=O)c2cc(Cl)ccc2OC)CC1	none
O=C(Cc1ccc(Cl)cc1)NCC(=O)N1CCCC1	none
Nc1c(C(=O)OCC2CCCO2)c2nc3ccccc3nc2n1C1CCCC1 (configuration not stated)	none
CN1/C(=C\C(=O)C(F)F)C(C)(C)c2ccccc21	none
Cc1cc(=O)[nH]c(-n2[nH]c3c(c2=O)CCCC3)n1	none
CCc1ccc(C2C(C#N)=C(N)SC(N)=C2C#N)cc1	HIV Rev-RRE inh 41.2
CC(C)c1nc(SCc2c(F)cccc2Cl)c2c(=O)n(C)c(=O)n(C)c2n1	none
CSc1cccc(-n2c(C)cc(C(N)=O)c2C)c1	EphB4 antag 15.5
C=CCn1c(Cc2ccc(OC)cc2)nnc1SCc1nc2ccccc2c(=O)[nH]1	none
CN(C(=O)CSC1=Nc2ccccc2C2=NC(c3ccccc3)C(=O)N12)C1CCCCC1 (configuration not stated)	none
CCOC(=O)N1CCN(S(=O)(=O)c2ccc3c(c2)oc(=O)n3C)CC1	HIV Rev-RRE inh 40.7
CCOc1ccc(N(CC(=O)NC(C)CC)S(=O)(=O)c2c(C)noc2C)cc1 (configuration not stated)	none (no result: PTPN22 inh 2, PTPN22 act)
CN1CC=C2C(C#N)=C(N)C(C#N)(C#N)[C@H](c3cccc(Cl)c3)C2C1 (some centres not stated)	HIV Rev-RRE inh 63.8
COc1cc(/C=N\Nc2ccc([N+](=O)[O-])cc2)ccc1OCC(=O)Nc1ccc(C)c(C)c1	HIV Rev-RRE inh 76.2[fluorescence artefact?]
CSc1nc(-c2ccccc2)nc2[nH]ccc(=O)c12	FAK inh 22.1
O=[N+]([O-])c1ccc(/C=N/Nc2nc(N3CCCCCC3)nc(N3CCCCCC3)n2)o1	HIV Rev-RRE inh 45.9
COCCCN1C(=O)C(O)=C(C(=O)c2ccco2)C1c1ccc(Br)cc1 (configuration not stated)	none
COc1cccc2c1C(=O)c1ccc3ccccc3c1C2=O	none
O=C1c2cccc3c(N4CCCCC4)ccc(c23)C(=O)N1CCO	HIV Rev-RRE inh 118.0[fluorescence artefact?]
C=CCOc1cccc(C2C(C(=O)c3ccco3)=C(O)C(=O)N2CCN(CC)CC)c1 (configuration not stated)	none
c1ccc(-c2cn3nc4c(nc3n2)CCCC4)cc1	HIV Rev-RRE inh 48
O=C(O)C(=O)/C(=C\c1cccc2ccccc12)c1ccc2ccccc2n1	HIV Rev-RRE inh 88.5[fluorescence artefact?]
COCc1cc(CN2CCCC2)c(O)c2ncccc12	none
CCOc1cc(/C=N\Nc2ccc([N+](=O)[O-])cc2)ccc1OCC(=O)Nc1ccc(C)c(C)c1	none
CN1CC=C2C(C#N)=C(N)C(C#N)(C#N)[C@H](c3cccs3)[C@H]2C1	HIV Rev-RRE inh 58.0
O=C(O)c1ccc(CSc2n[nH]c(-c3ccco3)n2)cc1	EphB4 antag 15.4
COC(=O)C(CC(=O)c1ccc(Cl)cc1)c1ccc(C(C)C)cc1 (configuration not stated)	none
CCOC(=O)c1c(NC(=O)CSc2nnc(CNc3ccc(OC)cc3)n2C)sc(C)c1C	none
Cn1c(SCC(=O)OC2CCCCC2)nnc1-c1ccco1	none
O=C(OCC(=O)N1CCN(C(=O)c2ccco2)CC1)c1sc2cc(F)ccc2c1Cl	none
O=[N+]([O-])c1ccc(-c2nnc(CSc3nc(-c4ccccc4)nc4ccc(F)cc34)o2)cc1	none
N#Cc1c(N)sc2c1CCN(CCc1ccccc1)C2	HIV Rev-RRE inh 65
c1ccc2c(CCNc3ncnc4nc[nH]c34)cccc2c1	FAK inh 21.4
O=C(N/N=C/c1cc(Br)ccc1O)C(=O)Nc1ccccc1OC(F)(F)C(F)F	HIV Rev-RRE inh 48.6
O=C(Nc1ccc(F)cc1)N(Cc1ccco1)Cc1cc2cc3c(cc2[nH]c1=O)OCO3	HIV Rev-RRE inh 36.8
COc1cc(S(=O)(=O)NCC2CCCO2)ccc1Br (configuration not stated)	none
N#CC1=C(N)SC(N)=C(C#N)C1C1CC=CCC1 (configuration not stated)	none
CCCc1cc(-n2ccnc2)n2c(nc3ccccc32)c1C#N	HIV Rev-RRE inh 117.5[fluorescence artefact?]
O=C(C1=C(O)C(=O)N(Cc2ccccc2)C1c1ccncc1)c1ccco1 (configuration not stated)	none
Cc1ccc(-c2cc(C(F)F)n3ncc(C(=O)Nc4ccc(S(=O)(=O)Nc5ccccc5C)cc4)c3n2)cc1	none
CN(/C(=N\S(=O)(=O)c1ccccc1)C(F)(F)F)c1ccccc1	HIV Rev-RRE inh 36.8
COc1ccc(N=CC2=C(Nc3ccc(OC)cc3)c3c(C)nn(-c4ccccn4)c3CC2)cc1	HIV Rev-RRE inh 87.0[fluorescence artefact?], EphB4 antag 24.5, FAK inh 20.3
CSc1nnc(C)c(/C=C/Nc2ccc(F)cc2)n1	HIV Rev-RRE inh 89.3[fluorescence artefact?]
O=C1Nc2ccc(F)cc2C12SCCS2	none
C=CCOc1cccc(C2C(C(=O)c3ccc(C)o3)=C(O)C(=O)N2c2nccs2)c1 (configuration not stated)	HIV Rev-RRE inh 78.3

From PubChem BioAssay
